Source: ChEMBL document CHEMBL4311948, “Exploring the Natural Piericidins as Anti-Renal Cell Carcinoma Agents Targeting Peroxiredoxin 1” (J Med Chem, 2019)
pIC50: −log10 of the molar value.

Experiments:
[1] = system: ACHN; assay: Cytotoxicity against human ACHN cells assessed as reduction in cell viability measured after 72 hrs by CCK8 assay; type: functional, cell-based
In short: (§1)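 Cells were grown in 10% FBS medium: MEM for ACHN, RPMI1640 for OS-RC-2 and 786-O, DMEM for HK-2. They were seeded at 400–800 cells/well in 384-well plates and treated with a range of compound concentrations or solvent control, with sorafenib as positive control. After 72 h, CCK-8 absorbance was read at 450 nm in triplicate, and IC50 was taken from dose-response curves.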

[2] = system: OS-RC-2; assay: Cytotoxicity against human OS-RC2 cells assessed as reduction in cell viability measured after 72 hrs by CCK8 assay; type: functional, cell-based; conditions: OS-RC-2, 72 h; in short: as §1
[3] = system: 786-0; assay: Cytotoxicity against human 786-O cells assessed as reduction in cell viability measured after 72 hrs by CCK8 assay; type: functional, cell-based; conditions: 786-0, 72 h; in short: as §1
[4] = system: HK-2; assay: Cytotoxicity against human HK2 cells assessed as reduction in cell viability measured after 72 hrs by CCK8 assay; type: cell-based; conditions: HK-2, 72 h; in short: as §1
[5] = system: ACHN; assay: Cytotoxicity against human ACHN cells harboring shPRDX1 gene assessed as reduction in cell viability measured after 72 hrs by CCK8 assay; type: functional, cell-based; conditions: for pIC50: Homo sapiens, ACHN, 72 h, read-out: IC50
In short: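 Transfectants were selected with puromycin (1 μg/mL), and knockdown was confirmed by immunoblot. Viability was read by CCK-8 after 72 h of compound exposure in 384-well plates at 400–800 cells/well in MEM with 10% FBS, and IC50 was taken from dose-response curves.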

SMILES: C/C=C(\C)[C@H](O[C@@H]1O[C@H](CO)[C@@H](O)[C@H](O)[C@H]1O)[C@H](C)/C=C(C)/C=C/C/C(C)=C/Cc1nc(OC)c(OC)c(O[C@@H]2O[C@H](CO)[C@@H](O)[C@H](O)[C@H]2O)c1C
- pIC50 [1]: 4.55
- pIC50 [2]: < 4.00
- pIC50 [3]: < 4.00
- pIC50 [4]: 5.96

SMILES: C/C=C/[C@H](O)[C@H](C)/C=C(C)/C=C/C/C(C)=C/Cc1nc(OC)c(OC)c(O)c1C
- pIC50 [1]: 5.39
- pIC50 [2]: 4.96
- pIC50 [3]: < 4.00
- pIC50 [5]: 4.96

SMILES: C/C=C(\C)C(=O)[C@H](C)/C=C(C)/C=C/C/C(C)=C/Cc1nc(OC)c(OC)c(O)c1C
- pIC50 [1]: < 4.00
- pIC50 [2]: 4.66
- pIC50 [3]: < 4.00
- pIC50 [5]: < 4.00

SMILES: C/C=C(\C)[C@H](O[C@@H]1O[C@H](CO[C@H]2O[C@H](CO)[C@H](O)[C@H](O)[C@H]2O)[C@@H](O)[C@H](O)[C@H]1O)[C@H](C)/C=C(C)/C=C/C/C(C)=C/Cc1nc(OC)c(OC)c(O)c1C
- pIC50 [1]: 5.35
- pIC50 [2]: < 4.00
- pIC50 [3]: < 4.00
- pIC50 [4]: < 4.00
- pIC50 [5]: 5.05

SMILES: C/C=C(\C)[C@H](O[C@@H]1O[C@H](CO)[C@@H](O)[C@H](O)[C@H]1O)[C@H](C)/C=C(\C)[C@@H](OC)[C@@H](O)C/C(C)=C/Cc1nc(OC)c(OC)c(O)c1C
- pIC50 [1]: 5.62
- pIC50 [2]: < 4.00
- pIC50 [3]: < 4.00

SMILES: C/C=C(\C)[C@H](O[C@@H]1O[C@H](CO[C@H]2O[C@H](CO)[C@@H](O)[C@H](O)[C@H]2O)[C@@H](O)[C@H](O)[C@H]1O)[C@H](C)/C=C(C)/C=C/C/C(C)=C/Cc1nc(OC)c(OC)c(O)c1C
- pIC50 [1]: 4.68
- pIC50 [2]: < 4.00
- pIC50 [3]: < 4.00
- pIC50 [4]: < 4.00

SMILES: COc1nc(C/C=C(\C)C/C=C/C(C)=C/[C@@H](C)[C@@H](O[C@@H]2O[C@H](CO)[C@@H](O)[C@H](O)[C@H]2O)/C(C)=C/CO)c(C)c(O)c1OC
- pIC50 [1]: 5.14
- pIC50 [2]: < 4.00
- pIC50 [3]: < 4.00
- pIC50 [4]: < 4.00
- IC50 ([5]; achn): Not Active

SMILES: COc1nc(C/C=C(\C)C/C(C)=C/C(C)=C/[C@@H](C)[C@@H](O)/C(C)=C/[C@@](C)(O)[C@H](C)O)c(C)c(O)c1OC
- pIC50 [1]: 5.42
- pIC50 [2]: 5.39
- pIC50 [3]: < 4.00
- pIC50 [4]: 4.20
- pIC50 [5]: 4.89

SMILES: COc1nc(C/C=C(\C)C/C=C/C(C)=C/[C@@H](C)[C@@H](O[C@@H]2O[C@H](CO)[C@@H](O)[C@H](O)[C@H]2O)[C@@]2(C)O[C@@H]2C)c(C)c(O)c1OC
- pIC50 [1]: 5.55
- pIC50 [2]: 4.52
- pIC50 [3]: 4.72

SMILES: COc1nc(C/C=C(\C)C/C(C)=C/C(C)=C/[C@@H](C)[C@@H](O)/C(C)=C/[C@](C)(O)[C@@H](C)O)c(C)c(O)c1OC
- pIC50 [1]: 5.62
- pIC50 [2]: 5.28
- pIC50 [3]: < 4.00
- pIC50 [4]: 4.36
- pIC50 [5]: 5.09

SMILES: COc1nc(C/C=C(\C)C/C=C/C(C)=C/[C@@H](C)[C@@H](O[C@@H]2O[C@H](CO[C@H]3O[C@H](CO)[C@@H](O)[C@H](O)[C@H]3O)[C@@H](O)[C@H](O)[C@H]2O)/C(C)=C/CO)c(C)c(O)c1OC
- pIC50 [1]: 4.64
- pIC50 [2]: < 4.00
- pIC50 [3]: < 4.00
- pIC50 [4]: < 4.00
- pIC50 [5]: 4.24

SMILES: C/C=C(\C)[C@H](O)[C@H](C)/C=C(C)/C=C(\C)C/C(C)=C/Cc1nc(OC)c(OC)c(O)c1C
- pIC50 [1]: 4.85
- pIC50 [2]: 4.77
- pIC50 [3]: 4.30
- pIC50 [4]: 4.35
- pIC50 [5]: 4.17

SMILES: C/C=C(\C)[C@H](O[C@@H]1O[C@H](CO)[C@@H](O)[C@H](O)[C@H]1O)[C@H](C)/C=C/C=C/C/C(C)=C/Cc1nc(OC)c(OC)c(O)c1C
- pIC50 [1]: 6.51
- pIC50 [2]: 5.59
- pIC50 [3]: 6.00

SMILES: C/C=C(\C)[C@H](O[C@@H]1O[C@H](CO)[C@@H](O)[C@H](O)[C@H]1O)[C@H](C)/C=C(C)/C=C/C/C(C)=C/Cc1nc(OC)cc(O)c1C
- pIC50 [1]: 5.42
- pIC50 [2]: 4.85
- pIC50 [3]: 4.82

SMILES: COc1nc(C/C=C(\C)C/C=C/C=C/[C@@H](C)[C@@H](O[C@@H]2O[C@H](CO)[C@@H](O)[C@H](O)[C@H]2O)/C(C)=C/CO)c(C)c(O)c1OC
- pIC50 [1]: 5.60
- pIC50 [2]: 4.10
- pIC50 [3]: 4.55

SMILES: COc1nc(C/C=C(\C)C[C@H](O)[C@H](OC)/C(C)=C/[C@@H](C)[C@@H](O[C@@H]2O[C@H](CO)[C@@H](O)[C@H](O)[C@H]2O)/C(C)=C/CO)c(C)c(O)c1OC
- pIC50 [1]: 4.22
- pIC50 [2]: < 4.00
- pIC50 [3]: < 4.00

SMILES: COc1nc(C/C=C(\C)C/C=C/C(C)=C/[C@@H](C)[C@@H](O[C@@H]2O[C@H](CO[C@H]3O[C@H](CO)[C@H](O)[C@H](O)[C@H]3O)[C@@H](O)[C@H](O)[C@H]2O)/C(C)=C/CO)c(C)c(O)c1OC
- pIC50 [1]: < 4.00
- pIC50 [2]: < 4.00
- pIC50 [3]: < 4.00
- pIC50 [4]: < 4.00

SMILES: COc1nc(C/C=C(\C)C/C(C)=C/C(C)=C/[C@@H](C)[C@@H](O)[C@]2(C)O[C@H]2C)c(C)c(O)c1OC
- pIC50 [1]: < 4.00
- pIC50 [2]: 4.66
- pIC50 [3]: < 4.00
- pIC50 [4]: < 4.00
- pIC50 [5]: < 4.00
